Data: ChEMBL document CHEMBL3804828, “2,4,6-Triaminopyrimidine as a Novel Hinge Binder in a Series of PI3Kδ Selective Inhibitors” (J Med Chem, 2016)

Assays:
[1] = Ratio of drug level in blood to plasma in Lewis rat; assay type: ADME, cell-free; details: blood and plasma
Rattus norvegicus [2] = assay: In vivo inhibition of PI3Kdelta in collagen-induced Lewis rat arthritis model at 10 mg/kg administered bid through oral gavage at 2 to 12 hrs on 3rd and 7th day of compound dosing; assay type: functional
How it was run: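 CIA Lewis rats dosed orally twice daily; plasma drug levels measured in blood samples taken at set times post-dose on days 3 and 7; trough PI3Kδ inhibition estimated from EC50/EC90 of the rat whole-blood ex vivo BCR-induced B-cell activation assay.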

[3] = Cmax in Lewis rat at 1 mg/kg, iv administered via infusion over 30 mins or at 5 mg/kg, po administered via gavage by LC/MS/MS analysis; assay type: ADME, organism-based; details: in vivo
How it was run: (§1)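 Female Lewis rats, n=3 per route; 30-min iv infusion at 1 mg/kg and oral dose at 5 mg/kg, both in 30% PEG 400/70% water; plasma concentration-time profiles sampled to 24 h; values as mean ± SD.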

[4] = Half life in Lewis rat at 5 mg/kg, po administered through gavage measured after 24 hrs by LC/MS/MS analysis; assay type: ADME, organism-based; details: in vivo
Homo sapiens = species on record: Homo sapiens; assay: Selectivity ratio of IC50 for human recombinant PI3Kbeta to IC50 for human full length PI3Kdelta catalytic subunit/p85alpha
How it was run: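 Ratio calculated from the isoform-specific PI3K IC50 values, with enzyme assays run in quadruplicate.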

[5] = molecular target: T1, Phosphatidylinositol 4,5-bisphosphate 3-kinase catalytic subunit delta isoform (Homo sapiens, UniProt O00329); assay: Inhibition of PI3Kdelta in human whole blood assessed as basophil degranulation by measuring CD63 surface expression on CCR3 positive cells after 60 mins by flow cytometric analysis; assay type: tissue-based
T1 sequence (O00329 whole entry): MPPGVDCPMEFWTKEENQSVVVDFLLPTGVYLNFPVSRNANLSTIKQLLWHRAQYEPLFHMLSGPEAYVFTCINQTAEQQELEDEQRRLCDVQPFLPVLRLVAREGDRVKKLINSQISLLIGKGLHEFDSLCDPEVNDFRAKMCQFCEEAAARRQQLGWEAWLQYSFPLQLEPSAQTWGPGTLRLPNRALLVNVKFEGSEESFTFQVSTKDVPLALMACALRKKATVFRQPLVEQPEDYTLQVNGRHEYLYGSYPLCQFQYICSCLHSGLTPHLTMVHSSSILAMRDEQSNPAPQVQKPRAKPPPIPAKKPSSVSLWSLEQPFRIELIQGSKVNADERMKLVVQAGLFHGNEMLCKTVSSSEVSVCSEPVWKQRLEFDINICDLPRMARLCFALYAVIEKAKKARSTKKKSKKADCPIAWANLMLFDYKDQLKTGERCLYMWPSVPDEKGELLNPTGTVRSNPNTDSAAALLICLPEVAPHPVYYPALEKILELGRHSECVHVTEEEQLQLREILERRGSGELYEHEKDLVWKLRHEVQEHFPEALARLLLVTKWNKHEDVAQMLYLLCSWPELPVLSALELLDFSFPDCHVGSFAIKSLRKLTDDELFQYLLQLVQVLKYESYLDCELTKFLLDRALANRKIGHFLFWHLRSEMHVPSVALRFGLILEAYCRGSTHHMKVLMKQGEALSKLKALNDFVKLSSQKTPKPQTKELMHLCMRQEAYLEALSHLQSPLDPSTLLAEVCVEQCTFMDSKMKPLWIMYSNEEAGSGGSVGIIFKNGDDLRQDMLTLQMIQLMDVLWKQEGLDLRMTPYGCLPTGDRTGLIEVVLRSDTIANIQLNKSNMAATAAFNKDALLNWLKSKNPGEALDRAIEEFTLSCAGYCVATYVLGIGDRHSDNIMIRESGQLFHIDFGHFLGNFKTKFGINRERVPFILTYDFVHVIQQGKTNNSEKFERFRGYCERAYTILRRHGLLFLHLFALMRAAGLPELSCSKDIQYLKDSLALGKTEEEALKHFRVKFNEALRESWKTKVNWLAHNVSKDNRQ

Rattus norvegicus [6] = assay: Antiarthritis activity in collagen-induced Lewis rat arthritis model assessed as reduction in ankle swelling administered bid through oral gavage for 7 days measured every day started on day 9 and continuing through day 16 of compound dosing; assay type: functional, organism-based
How it was run: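 Female Lewis rats with established collagen-induced arthritis dosed orally by gavage twice daily for 7 days (study days 10–16) with vehicle, 0.34, 1.07, 4.6 or 10 mg/kg, or dexamethasone 0.03 mg/kg; right and left ankle diameters by caliper daily, days 9–16; ankle and knee sections graded 0–5 per histopathology parameter; p < 0.05 versus arthritis + vehicle.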

Hepatocyte = assay: Clearance in rat hepatocytes at 1 uM by LC/MS/MS analysis; assay type: ADME, cell-based
[7] = Oral bioavailability in Lewis rat at 5 mg/kg administered through gavage measured after 24 hrs by LC/MS/MS analysis; assay type: ADME, organism-based; details: in vivo; how it was run: as §1

- blood plasma ratio [1]: 1.4
- Cmax [3]: 2830 nM
- half-life [4]: 3.2 h
- Ratio IC50 (Homo sapiens): 650
- EC50 [5]: 1 nM
- CLH (Hepatocyte): 23.3 mL/min/kg
- bioavailability [7]: 106%
SMILES: C[C@H](Nc1nc(N)nc(N)c1C#N)c1nc2cccc(F)c2c(=O)n1-c1cc(F)cc(F)c1
- inhibition in vivo at 10 mg/kg (Rattus norvegicus [2]): > 90%
- Activity (Rattus norvegicus [6]): Dose-dependent effect
